Measured values from ChEMBL document CHEMBL4400556, “β-Lactones: A Novel Class of Ca2+-Independent Phospholipase A2 (Group VIA iPLA2) Inhibitors with the Ability To Inhibit β-Cell Apoptosis” (J Med Chem, 2019).
Active and inactive are the calls of the source. The rule behind the calls is not given here.

Tests used:
[1] = target: T1, 85/88 kDa calcium-independent phospholipase A2 (Homo sapiens) (UniProt O60733); experiment: (§1) Inhibition of human recombinant G6A iPLA2 using arachidonyl-1-14C PAPC and PAPC incubated for 30 mins by HPLC-MS analysis based radioactivity-based group specific mixed micelle assay
T1 sequence (whole entry): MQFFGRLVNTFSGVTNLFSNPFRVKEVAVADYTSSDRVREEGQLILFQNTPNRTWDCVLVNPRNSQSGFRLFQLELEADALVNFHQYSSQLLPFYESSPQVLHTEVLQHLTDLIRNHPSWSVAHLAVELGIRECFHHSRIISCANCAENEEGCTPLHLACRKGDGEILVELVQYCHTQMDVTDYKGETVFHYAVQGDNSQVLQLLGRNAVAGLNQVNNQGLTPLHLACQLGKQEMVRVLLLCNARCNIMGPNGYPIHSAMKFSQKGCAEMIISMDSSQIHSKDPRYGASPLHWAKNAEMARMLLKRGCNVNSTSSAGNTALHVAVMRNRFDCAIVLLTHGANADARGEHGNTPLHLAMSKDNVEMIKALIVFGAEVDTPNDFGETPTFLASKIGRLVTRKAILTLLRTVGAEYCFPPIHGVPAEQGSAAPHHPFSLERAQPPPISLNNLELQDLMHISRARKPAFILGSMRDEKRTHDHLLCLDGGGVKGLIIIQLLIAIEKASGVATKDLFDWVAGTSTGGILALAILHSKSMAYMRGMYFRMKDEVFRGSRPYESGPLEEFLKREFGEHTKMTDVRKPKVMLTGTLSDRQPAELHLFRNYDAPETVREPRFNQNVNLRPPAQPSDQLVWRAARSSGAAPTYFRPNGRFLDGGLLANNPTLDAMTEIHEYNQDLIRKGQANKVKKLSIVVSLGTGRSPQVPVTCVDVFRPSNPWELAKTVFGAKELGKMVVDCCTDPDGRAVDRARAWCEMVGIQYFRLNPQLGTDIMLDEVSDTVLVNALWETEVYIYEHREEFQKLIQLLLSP
Method in brief: (§2)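 Human recombinant GVIA iPLA2, radioactivity mixed-micelle assay. Substrate: 400 μM Triton X-100, 98.3 μM PAPC, 1.7 μM arachidonyl-1-14C PAPC. Buffer: 100 mM HEPES pH 7.5, 2 mM ATP, 4 mM DTT. Screened at 0.091 mole fraction from DMSO.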

Homo sapiens [2] = organism: Homo sapiens; experiment: Inhibition of human recombinant G5 sPLA2 at 0.091 mole fraction using arachidonyl-1-14C PAPC and PAPC by HPLC-MS analysis based radioactivity-based group specific mixed micelle assay relative to control
Method in brief: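 Human recombinant GV sPLA2, radioactivity mixed-micelle assay. Substrate: 400 μM Triton X-100, 98.3 μM PAPC, 1.7 μM arachidonyl-1-14C PAPC. Buffer: 50 mM Tris-HCl pH 8.0, 5 mM CaCl2. Compound added from DMSO at 0.091 mole fraction; percent inhibition measured.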

[3] = target: T1, 85/88 kDa calcium-independent phospholipase A2 (Homo sapiens); experiment: Inhibition of human recombinant G6A iPLA2 at 0.091 mole fraction using arachidonyl-1-14C PAPC and PAPC incubated for 30 mins by HPLC-MS analysis based radioactivity-based group specific mixed micelle assay relative to control; method in brief: as §2
[4] = target: T2, 85/88 kDa calcium-independent phospholipase A2 (Homo sapiens, UniProt O60733); experiment: as §1; method in brief: as §2
T2 sequence (O60733 whole entry): T1 sequence (whole entry)

[5] = target: T3, Cytosolic phospholipase A2 (Homo sapiens) (UniProt P47712); experiment: Inhibition of human recombinant G4A cPLA2 at 0.091 mole fraction using arachidonyl-1-14C PAPC , PAPC and PIP2 incubated for 30 mins by HPLC-MS analysis based radioactivity-based group specific mixed micelle assay
T3 sequence (whole entry): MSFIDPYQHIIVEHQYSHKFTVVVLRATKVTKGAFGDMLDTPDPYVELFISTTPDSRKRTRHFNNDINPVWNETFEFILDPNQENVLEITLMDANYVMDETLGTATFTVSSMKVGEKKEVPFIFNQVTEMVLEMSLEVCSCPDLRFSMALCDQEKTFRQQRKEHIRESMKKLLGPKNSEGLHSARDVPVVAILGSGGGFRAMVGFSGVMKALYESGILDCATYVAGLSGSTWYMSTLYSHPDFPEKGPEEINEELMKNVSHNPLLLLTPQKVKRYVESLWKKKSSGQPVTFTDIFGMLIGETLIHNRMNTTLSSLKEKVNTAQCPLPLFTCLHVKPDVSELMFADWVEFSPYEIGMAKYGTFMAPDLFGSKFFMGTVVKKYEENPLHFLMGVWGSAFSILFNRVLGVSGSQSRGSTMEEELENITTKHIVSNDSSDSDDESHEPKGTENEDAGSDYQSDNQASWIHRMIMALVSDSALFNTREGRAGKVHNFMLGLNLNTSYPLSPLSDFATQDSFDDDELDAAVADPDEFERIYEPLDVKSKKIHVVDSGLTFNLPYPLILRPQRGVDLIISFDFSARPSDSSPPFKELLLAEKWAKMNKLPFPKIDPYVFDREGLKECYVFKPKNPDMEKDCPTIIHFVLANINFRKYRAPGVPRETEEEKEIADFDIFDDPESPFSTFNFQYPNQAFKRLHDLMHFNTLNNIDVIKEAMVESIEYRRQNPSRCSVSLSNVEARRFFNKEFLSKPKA
Method in brief: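 Human recombinant GIVA cPLA2, radioactivity mixed-micelle assay. Substrate: 400 μM Triton X-100, 95.3 μM PAPC, 1.7 μM arachidonyl-1-14C PAPC, 3 μM PIP2. Buffer: 100 mM HEPES pH 7.5, 90 μM CaCl2, 2 mM DTT, 0.1 mg/ml BSA. Screened at 0.091 mole fraction from DMSO stock. XI(50) fitted from % inhibition vs log mole fraction.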

INS1 [6] = experiment: Inhibition of IL-1beta/IFNgamma-induced apoptosis in rat INS-1 cells at 0.1 uM after 16 hrs by DAPI-based TUNEL assay; assay type: functional, cell-based
Method in brief: (§3)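 INS-1 cells exposed 16 h to IL-1β (100 U/mL) plus IFNγ (300 U/mL), with or without compound (0.10–10 μM) or DMSO vehicle (1 μL/mL). Apoptosis read by TUNEL (green) over total DAPI-stained nuclei, 6 fields per slide. The 6-field mean per slide is one replicate (n=3–12). Results given as mean ± SEM percent apoptotic cells.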

INS1 [7] = experiment: Inhibition of IL-1beta/IFNgamma-induced apoptosis in rat INS-1 cells at 1 uM after 16 hrs by DAPI-based TUNEL assay; assay type: functional; settings: INS1, 16 h; method in brief: as §3
INS1 [8] = experiment: Inhibition of IL-1beta/IFNgamma-induced apoptosis in rat INS-1 cells at 10 uM after 16 hrs by DAPI-based TUNEL assay; assay type: functional; settings: INS1, 16 h; method in brief: as §3
INS1 [9] = experiment: Cytotoxicity against rat INS-1 cells assessed as cell death at 10 uM after 16 hrs by TUNNEL assay (reference value: 7.06 +/- 0.36%); assay type: cell-based; settings: ins1, 16 h
Homo sapiens [10] = organism: Homo sapiens; experiment: Selectivity index, ratio of IC50 for inhibition of human recombinant G4A cPLA2 to IC50 for inhibition of human recombinant G6A iPLA2
INS1 [11] = experiment: Inhibition of IL-1beta/IFNgamma-induced apoptosis in rat INS-1 cells at 0.1 to 10 uM after 16 hrs by DAPI-based TUNEL assay

Row | Compound | XI50 (mole fraction) [1] | inhibition (Homo sapiens [2]) | inhibition [3] | inhibition [5] | also measured
1 | COc1ccc(CCSCC(=O)c2noc(C(C)(C)C)n2)cc1 | 0.0057 | 38% |  |  | 
2 | CCC[C@@H]1OC(=O)[C@@H]1CCCCc1ccc2ccccc2c1 (racemic) | 0.0021 | < 25% | 95% | 72% | 
3 | CCC[C@@H]1OC(=O)[C@@H]1CCCc1ccc(OC)cc1 (racemic) | 0.038 | 29% | 85% | 95% | 
4 | CCC[C@@H]1OC(=O)[C@@H]1CCCc1ccccc1 (racemic) |  | < 25% | 92% | 97% | 
5 | CCC[C@H]1OC(=O)[C@@H]1CCCCc1ccc2ccccc2c1 (racemic) | 9e-05 | 29% | 99% | 59% | 
6 | CCC[C@H]1OC(=O)[C@@H]1CCCc1ccc(OC)cc1 (racemic) | 0.00019 | 26% | 99% | 85% | 
7 | CCC[C@H]1OC(=O)[C@@H]1CCCc1ccccc1 (racemic) | 0.00019 | 25% | 99% | 90% | 

Now from value to molecule, other results behind:

Row | XI50 (mole fraction) [1] | inhibition (Homo sapiens [2]) | inhibition [3] | inhibition [5] | Compound | also measured
8 |  | 37% |  |  | O=C(CCCCc1ccc2ccccc2c1)C(F)(F)F | 
9 |  | 28% |  |  | O=C(CCCCc1ccccc1)C(F)(F)C(F)(F)F | 
10 | 0.007 | 34% | 99% | 94% | CCC[C@@H]1OC(=O)[C@@H]1CCCCc1ccccc1 (racemic) | IC50 [4]: 3.5 µM
11 | 2.1e-06 | 25% | 100% | 88% | CCC[C@H]1OC(=O)[C@@H]1CCCCc1ccccc1 (racemic) | IC50 [4]: 0.001 µM; inhibition (INS1 [6]): inactive; inhibition at 1 µM (INS1 [7]): 28%; inhibition at 10 µM (INS1 [8]): 41%; Activity (INS1 [9]): 9.51%; Ratio IC50 (Homo sapiens [10]): 22000; inhibition (INS1 [11]): Dose-dependent effect
12 |  | 27% | 81% | 89% | CCC[C@@H]1OC(=O)[C@@H]1CCCc1ccc2ccccc2c1 (racemic) | 
13 | 0.0003 | 30% | 98% | 73% | CCC[C@H]1OC(=O)[C@@H]1CCCc1ccc2ccccc2c1 (racemic) | 
